Measured values gathered from unrelated publications.
Protocols differ between the studies behind these lines.
ADRA2B: Alpha-2B adrenergic receptor (ADRA2B, Homo sapiens, UniProt P18089)
PIK3CG: Phosphatidylinositol 4,5-bisphosphate 3-kinase catalytic subunit gamma isoform (PIK3CG, Homo sapiens, UniProt P48736)

SMILES | target | test | quantity | result
NC(=O)C1CN(C(=O)CCl)c2ccccc2O1 (stereo not drawn) | Creatine kinase U-type, mitochondrial (CKMT1A, Homo sapiens, UniProt P12532) | binding, MST | Kd | 13000 nM
Cc1cc(Oc2ncccc2CN2CCN(c3ccccc3C)CC2)ccc1-c1c(C)c(=O)[nH]c(=O)n1C | ADRA2B | ligand displacement, radioligand | Ki | 28.4 nM
O=C1Nc2ccccc2/C1=N\c1ccc(Cl)cc1 | PIK3CG | enzyme activity, inhibitor, ADP detection | IC50 | 34.4 nM
Cc1cc(Oc2ncccc2CN2CCN(c3ccccc3O)CC2)ccc1-c1c(C)c(=O)[nH]c(=O)n1C | ADRA2B | ligand displacement, radioligand | Ki | 97.5 nM
Cc1cccc(N=C2C(=O)Nc3ccccc32)c1 | PIK3CG | enzyme activity, inhibitor, ADP detection | IC50 | 20.4 nM
Cn1ccc(-c2ccc(-c3cc(C(=O)O)cc4cc(-c5ccc(C(F)(F)F)cc5)ccc34)cc2)n1 | Sigma intracellular receptor 2 (TMEM97, Homo sapiens, UniProt Q5BJF2) | cell-free assay, radioligand | Ki | 1900 nM
Cc1cc(Oc2ncccc2CN2CCN(c3cccc(Cl)c3Cl)CC2)ccc1-c1c(C)c(=O)[nH]c(=O)n1C | ADRA2B | ligand displacement, radioligand | Ki | 113 nM
CC(C)C[C@H](NC(=O)[C@H](CC(C)C)NC(=O)[C@H](Cc1c[nH]c2ccccc12)NC(=O)[C@H](CCC(N)=O)NC(=O)[C@@H](NC(=O)[C@H](Cc1ccccc1)NC(=O)[C@H](CC(=O)O)NC(=O)[C@H](CCC(N)=O)NC(=O)[C@H](C)NC(=O)[C@H](C)NC(=O)[C@H](CCCNC(=N)N)NC(=O)[C@H](CCC(=O)O)NC(=O)[C@H](CC(=O)O)NC(=O)[C@H](CC(C)C)NC(=O)[C@H](Cc1ccc(O)cc1)NC(=O)[C@H](CCCCN)NC(=O)[C@H](CO)NC(=O)[C@H](Cc1ccc(O)cc1)NC(=O)[C@H](CC(=O)O)NC(=O)[C@H](CO)NC(=O)[C@@H](NC(=O)[C@H](Cc1ccccc1)NC(=O)[C@@H](NC(=O)CNC(=O)[C@H](CCC(N)=O)NC(=O)C(C)(C)NC(=O)[C@@H](N)Cc1c[nH]cn1)[C@@H](C)O)[C@@H](C)O)C(C)C)C(=O)N[C@@H](CC(=O)O)C(=O)NCC(=O)NCC(=O)N1CCC[C@H]1C(=O)N[C@@H](CO)C(=O)N[C@@H](CC(C)C)C(=O)N[C@@H](CCCNC(=N)N)C(=O)N[C@@H](Cc1c[nH]cn1)C(=O)N[C@@H](Cc1ccc(O)cc1)C(=O)N[C@@H](CC(C)C)C(=O)N[C@@H](CC(N)=O)C(=O)N[C@@H](CC(C)C)C(=O)N[C@H](C(=O)N[C@H](C(=O)N[C@@H](CCCNC(=N)N)C(=O)N[C@@H](CCC(N)=O)C(=O)N[C@@H](CCCNC(=N)N)C(=O)N[C@@H](Cc1ccc(O)cc1)C(N)=O)[C@@H](C)O)C(C)C | Neuropeptide Y receptor type 2 (NPY2R, Homo sapiens, UniProt P49146) | reporter gene, agonist, luciferase | EC50 | 0.4 nM
CCC(C(=O)N1C(=O)C(=Nc2ccc(Cl)cc2Br)c2ccccc21)c1ccccc1 (stereo not drawn) | PIK3CG | enzyme activity, inhibitor, ADP detection | IC50 | 28.3 nM
CN1CCc2nc(NC(=O)C3=NN(c4ccc(F)cc4)C(C(N)=O)C3)sc2C1 (stereo not drawn) | DDB1- and CUL4-associated factor 7 (Homo sapiens, UniProt P61962) | binding, SPR | Kd | > 71000 nM
O=C1C(=Nc2ccc(Cl)cc2)c2ccccc2N1Cc1ccc(Br)cc1 | PIK3CG | enzyme activity, inhibitor, ADP detection | IC50 | 5.93 nM
NC(=O)C1=CN([C@@H]2O[C@H](COP(=O)(O)OP(=O)(O)OC[C@H]3O[C@@H](n4cnc5c(N)ncnc54)[C@H](OP(=O)(O)O)[C@@H]3O)[C@@H](O)[C@H]2O)C=CC1 | MECR (Homo sapiens, UniProt Q9BV79) | binding, ITC | Kd | 956 nM
